Bioassay records from PubChem.
INS promoter act: TRM-6 insulin promoter activation. TRM-6 cells (human fetal islet line), insulin promoter eGFP reporter, imaging; plate-scaled: unstimulated 0, stimulated control 100. activation, % at 2 µM. actives 0.81% (n = 130,000);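 active = activation at 2 µM above a set limit, confirmed on inspection of the cell images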;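 also: share of cells whose green reporter signal exceeds an intensity cutoff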
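Assay system: TRM-6 human fetal islet cells, insulin promoter–eGFP reporter; Also added: 0.75 µM tamoxifen as reporter inducer; Schedule: 15 h tamoxifen pre-treatment, 48 h compound treatment at 37 °C; Signal: fixed-cell fluorescence microscopy, eGFP plus Hoechst; Read-out: percent activation from GFP-positive cell fraction; Control set: stimulated and unstimulated wells.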
* marks the source's active call; other numbers are inactive results. The sample as a whole holds a higher share of hits than the screen did.

SMILES	INS promoter act
O=C1Nc2ccc([N+](=O)[O-])cc2C1(O)N1CCCCCC1 (configuration not stated)	-2
O=C(O)c1cn(Cc2ccccc2)c2ccccc2c1=O	383*
COc1ccc(C(=O)Sc2nncc3ccccc23)cc1	0
COc1ccc(N=Cc2sc(O)c3ccccc23)cc1	0
Cc1ccc(-c2nnn(CC(=O)N3CCCCC3)n2)o1	0
O=C(c1ccccc1)c1cnc(Nc2ccccc2Cl)s1	-10
CCN(CC)CC#CC(OC)(c1ccccc1)c1ccccc1	-7
Cc1cccc(C)c1NC(=O)COc1ccc2c(C)c(Cc3ccccc3)c(=O)oc2c1	-6
COc1ccc(NC(=O)c2ccc(Cl)c(S(=O)(=O)N3CCc4ccccc4C3)c2)cn1	0
Cc1nc2ccc(Cl)cn2c1C(=O)NN	-6
CC(=O)c1ccc(Oc2nc(-c3cccnc3)nc3ccccc23)cc1	0
N=C1SCC(=O)N1c1ncc(Cc2cccc(Cl)c2)s1	408*
CC(C)NC(=O)C12CC3CC(C1)CC(n1cnc(Cl)n1)(C3)C2	5
CCCn1c(CN2CCCCC2CC)nc2c1c(=O)n(C)c(=O)n2C (configuration not stated)	600*
O=C(c1c(F)c(F)c(F)c(F)c1F)N1CCN(c2cccc(C(F)(F)F)c2)CC1	0
COc1ccc2c(=O)c(N3C(=O)c4ccccc4C3=O)coc2c1	28
O=C(Nc1cccc2c1CCCC2)c1cc([N+](=O)[O-])cc([N+](=O)[O-])c1	-7
COc1ccccc1CNC(=O)C(CCSC)NS(=O)(=O)c1ccc2c(c1)oc(=O)n2C (configuration not stated)	164*
CCCn1c(OC)nc2c1c(=O)n(C)c(=O)n2C	0
COc1ccc(NC(=O)CSc2nc(C)cc(C(F)(F)F)n2)cc1	69
O=C(Nc1ccccc1)OCc1cncs1	6
Cc1cc(C)n2nc(CCc3ccccc3)nc2n1	0
O=C(N1CCOCC1)N1CCN(C(=O)N(c2ccccc2)c2ccccc2)CC1	-5
CCN1CCS/C1=C/C=C/C1=[N+](CC)CCS1	233*
COC(=O)c1cn(C(=O)c2cccc(C)c2)c2ccccc12	483*
SMILES	INS promoter act
Cc1cc(NC(=O)c2cnn3c(C(F)F)cc(C4CC4)nc23)no1	107
CCCCN1C(=O)C2C(C(=O)Nc3cccc(OC)c3)C3C=CC2(O3)C1C(=O)NC1CCCCC1C (configuration not stated)	126
CN1c2cccc3cccc(c23)N(C)C1(C)C	6
O=[N+]([O-])/C=C/c1cn(Cc2ccc(Cl)cc2)c2ccccc12	-3
Cn1nc(-c2ccc3c(c2)OCCO3)c2ccccc2c1=O	7
CC(=O)c1ccc(NC(=O)c2cccs2)cc1	-3
O=C(c1ccccn1)N(CC1CCCO1)C1(C(=O)NC2CCCCC2)CCCCC1 (configuration not stated)	7
CSc1nsc(/C=C/Nc2ccc(C)c(C)c2)c1C#N	669*
Cc1sc2nc(CN(C(=O)NC3CCCCC3)C3CCCCC3)[nH]c(=O)c2c1C	363
Cc1nnsc1SCC(=O)O	-7
CN(Cc1ccccc1)S(=O)(=O)c1ccc(Cl)c(C(=O)NCc2ccc3c(c2)OCO3)c1	-3
CCCCNS(=O)(=O)c1ccc(OCC(=O)OC)cc1	8
CCc1ccc(-c2nnn(CCC(=O)OC)n2)cc1	-6
O=C(C[n+]1cccc(CNC(=O)c2ccc(OC(F)F)cc2)c1)c1ccccc1	341*
CC(=O)/C(=C/c1ccc(N(C)C)cc1)C(=O)c1ccccc1	6
O=S(=O)(c1ccc(F)c(F)c1F)N1CCN(C(=S)Nc2ccccc2)CC1	324*
Cc1onc(-c2ccccc2Cl)c1C(=O)Nc1ccc(N2CCOCC2)cc1	7
COc1ccc(-c2nc3cc(NC(=O)c4ccc5c(c4)OCO5)ccc3o2)cc1	-9
O=C(Nc1cc2c(oc1=O)CCCC2=O)c1cccc(Cl)c1	-7
Cc1c(NC(N)=O)c(=O)n(-c2ccccc2)n1C	248*
CN(C)S(=O)(=O)c1cc(NC(=O)[C@H](Cc2ccccc2)N2C(=O)c3ccccc3C2=O)ccc1Cl	414*
O=C(O)CSc1c(-c2cccs2)[nH]c2ccccc12	-6
c1ccc(-c2nc(-c3ccncc3)no2)cc1	-80
C[C@H](NC(=O)c1ccccc1Cl)C(=O)NCc1cccs1	-7
Cc1cccc(NCC(=O)N/N=C/c2cccc(Br)c2)c1	-3
SMILES	INS promoter act
CCOC(=O)C1(CC2CCCCO2)CCN(Cc2cc3ccccc3[nH]2)CC1 (configuration not stated)	0
Cc1noc(C)c1C(=O)Nc1sc(C)c(C)c1C#N	7
COc1ccc(C(=O)C2CCCN(Cc3ccc(C#CCCO)cc3)C2)cc1F (configuration not stated)	-8
CCOC(=O)N1CCN(C(=O)CCNS(=O)(=O)c2ccc3c(c2)c(=O)n(C)c(=O)n3C)CC1	293*
COc1ccc([N+](=O)[O-])cc1NC(=O)CCN1CCN(CCO)CC1	-7
O=S(=O)(c1ccc2nc(SCc3cccc(Cl)c3)[nH]c2c1)N1CCOCC1	-2
Cn1c(-c2cccs2)[n+](C)c2ccccc21	9
CCOc1ccc(NC(=O)C(C)Oc2ccccc2C(=O)Nc2ccc(C)c(Cl)c2)cc1 (configuration not stated)	-8
CN1CCN(S(=O)C23CC4CC(CC(C4)C2)C3)CC1 (configuration not stated)	488*
CN=c1sc2ccccc2n1CC(O)COCc1ccco1 (configuration not stated)	-7
CN(C)c1ccc(/C=N/NC(=O)C(=O)/C=C2\NC3(CCCC3)Cc3ccccc32)cc1	-8
O=C(N/C(=C/c1cccnc1)C(=O)N1CCOCC1)c1ccco1	0
Cc1ccc(CN(C)CC(=O)Nc2ccc3c(c2)CCC3)cc1	0
CCN(c1ccc(OCC(=O)OCC(=O)Nc2ccc(F)c(F)c2F)cc1)S(=O)(=O)c1ccccc1	3
C[C@H](CO)NC(=O)[C@H](C)[C@H]1C[C@]1(C)[C@H](NC(=O)OCc1ccccc1)c1ccccc1	0
CCOCCCNc1nc2c(C)cccn2c(=O)c1/C=C1\SC(=S)N(CC(C)C)C1=O	223*
CC(C)N(C(=S)Nc1cccc(C(F)(F)F)c1)C(C)c1ccccn1 (configuration not stated)	-7
O=S(=O)(Nc1ccc2c(c1)OCCO2)c1ccc2oc3ccccc3c2c1	347
Cc1nn(Cc2ccccc2)c(Cl)c1C(=O)OCC(=O)NC(=O)NC12CC3CC(CC(C3)C1)C2	-6
CCOC(=O)/C(=C\c1cccc(O)c1)c1nc2sc(C)c(C)c2c(=O)[nH]1	0
CCCCN1C(=O)C(=O)N(c2ccccc2)C1=S	-9
CC(C)(C)C(=O)NCCCc1ccccc1	-3
Cc1ccc(NC(=O)C(=O)NCCN2CCN(S(=O)(=O)c3ccccc3)CC2)cc1C	-7
Cn1c(CCc2ccccc2)nnc1SCC(=O)N1CCOCC1	322
CCCCNC(=O)NS(=O)(=O)c1cnccc1Sc1ccc(Cl)cc1	8
Cc1ccc(S(=O)(=O)N2CCCC2C(=O)OCc2ccco2)cc1 (configuration not stated)	579*
CCOC(=O)c1cc2sccc2n1CC(=O)N1CCCc2ccccc21	9
O=C(Nc1ccccn1)c1ccc(S(=O)(=O)c2ccc(Cl)cc2)cc1	-3
CCCCN(CC)CCCNC(=O)C1CCN(c2ncnc3c2sc2cccc(F)c23)CC1	7
